For 18 compounds, viability, Her2 level and differential viability (reversal) results are on record in PubChem BioAssay.

Calls of active or inactive are those of the source.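 The calls were made as follows, unless noted: active = Her2 level under about 52% in both replicate screens, with viability over 70% of control (limit read from the data); inconclusive = Her2 under the limit in one screen only, or viability under 70%; inactive = Her2 level above the set limit.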

Test [1] can be described thus: Her2 expression decrease, cell viability multiplex – SKBR3 breast tumor cells, AlphaScreen, ATP viability, primary screen (AID 461).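 As to Her2 level: lower value means less Her2 protein in the cells.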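 As to viability: percent of carrier control wells set as 100% viability.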 The settings on record: SKBR3 Her2 protein level, 18-24 h, measured here: SKBR3 viability, ATP luminescence, at 10 µM.
Test [2] has as its target Receptor tyrosine-protein kinase erbB-2 (Homo sapiens) (UniProt P04626). Described as above. To be noted: 18-24 h, at 10 µM, stronger effect = lower value.
Test [3] in a line: reduced viability of SK-BR-3 breast cancer cells – cell-based, 24 h, human, pilot screen (AID 572;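 active = viability at or below 10% of carrier control in both of two separate runs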;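 also: compound exposure lasted between 18 and 24 h rather than exactly 24 h; 100% = carrier-treated control wells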). The settings on record: SK-BR-3 viability, CellTiter-Glo luminescence, at 10 µM, stronger effect = lower value.
Test [4] is described as follows: HUVEC growth inhibition – cell-based, human, primary screen (AID 575;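 active = viability at or below 30% in both replicate assays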;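 also: 100% = median of untreated cell wells with 0.1% DMSO on each plate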). The settings on record: HUVEC proliferation, CellTiter-Glo luminescence, 72 h; at 10 µM; stronger effect = lower value. In a few lines: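 Test system: HUVEC primary cells. Quantity: 1250 endothelial cells in each well. Dosing: single-point 10 µM, DMSO 0.1% final. Incubation: 72 h treatment at 37 °C. Measured by: CTG luminescence. Control set: DMSO cell controls and MePR drug controls. Plate: collagen-coated 384-well format.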

Test [5] in a line: H69AR cell proliferation blockers – human, duplicate replicates, primary screen (AID 580;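 active = viability at or under a set limit in both replicates, limit being median viability minus 3 SD, cut at about 48% in these data, passing the limit was not always enough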;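 also: 100% = mean luminescence of untreated wells and 0% = no signal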). To be noted: H69AR lung tumor cells viability, ATP luminescence, 72 h; at 10 µM; stronger effect = lower value.
Test [6] in a line: MRP1 drug-resistance reversers in H69AR cells – cell-based, doxorubicin co-treatment, pilot screen (AID 601;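 active = viability loss from added drug above about 55%, and viability with drug at most 40%, in both replicates, limit read from the data, passing the limit was not always enough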). The settings on record: CellTiter-Glo, 72 h, at 10 µM; for differential viability (reversal): stronger effect = higher value.
Setting [7] is: H69AR cells + 2 uM doxorubicin, measured here: viability with 2 uM doxorubicin, stronger effect = lower value.
Setting [8] is: H69AR cells, compound alone cytotoxicity.

Chain of Receptor tyrosine-protein kinase erbB-2 (Homo sapiens) (P04626 whole entry, looked up): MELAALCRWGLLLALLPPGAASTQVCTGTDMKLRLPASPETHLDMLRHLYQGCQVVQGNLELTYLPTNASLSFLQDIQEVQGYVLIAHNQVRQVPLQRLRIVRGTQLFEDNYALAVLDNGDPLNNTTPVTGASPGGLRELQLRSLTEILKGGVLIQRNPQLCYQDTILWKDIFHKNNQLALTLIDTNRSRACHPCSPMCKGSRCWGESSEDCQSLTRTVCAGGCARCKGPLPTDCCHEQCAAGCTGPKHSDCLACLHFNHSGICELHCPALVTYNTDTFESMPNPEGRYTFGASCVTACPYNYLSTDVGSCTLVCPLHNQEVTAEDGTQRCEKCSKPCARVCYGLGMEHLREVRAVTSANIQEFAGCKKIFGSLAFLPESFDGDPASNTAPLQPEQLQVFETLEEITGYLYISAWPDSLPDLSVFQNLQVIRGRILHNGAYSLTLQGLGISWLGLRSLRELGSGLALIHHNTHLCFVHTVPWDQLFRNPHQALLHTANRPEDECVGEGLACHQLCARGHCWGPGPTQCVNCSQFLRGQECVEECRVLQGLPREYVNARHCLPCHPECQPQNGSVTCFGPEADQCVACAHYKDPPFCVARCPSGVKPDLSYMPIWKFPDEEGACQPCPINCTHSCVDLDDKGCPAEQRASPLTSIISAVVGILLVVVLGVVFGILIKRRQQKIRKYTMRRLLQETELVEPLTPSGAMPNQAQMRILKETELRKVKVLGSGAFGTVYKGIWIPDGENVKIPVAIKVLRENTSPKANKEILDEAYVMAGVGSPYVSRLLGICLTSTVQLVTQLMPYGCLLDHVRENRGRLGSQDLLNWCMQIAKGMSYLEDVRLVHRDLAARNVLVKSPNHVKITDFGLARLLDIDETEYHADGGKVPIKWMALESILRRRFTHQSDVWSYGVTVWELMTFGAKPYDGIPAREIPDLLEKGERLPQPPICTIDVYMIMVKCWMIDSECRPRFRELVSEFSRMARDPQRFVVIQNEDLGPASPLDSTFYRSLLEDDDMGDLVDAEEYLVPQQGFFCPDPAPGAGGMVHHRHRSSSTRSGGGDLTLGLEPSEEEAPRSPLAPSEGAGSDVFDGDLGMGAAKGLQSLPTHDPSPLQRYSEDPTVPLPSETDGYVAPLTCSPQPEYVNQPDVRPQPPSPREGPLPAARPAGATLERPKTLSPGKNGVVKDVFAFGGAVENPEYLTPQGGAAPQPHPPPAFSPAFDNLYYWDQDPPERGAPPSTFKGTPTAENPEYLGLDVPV

Take `CCN(CC)CCNC(=O)c1ccc(N)cc1`: the viability in test [1] was 97.5%; in test [3], 97.5% (inactive); in test [4], 99.2% (inactive); in test [5], 88.1% (inactive); in test [6] (setting [7]) it was 98.8%; in test [6] (setting [8]), 88.1%. Moreover, the Her2 level in test [2] is 136% (inactive). In test [6] (H69AR cells + 2 uM doxorubicin), the differential viability (reversal) is -10.7% (inactive).

Take `CCCCN(CCCC)CCCOC(=O)c1ccc(N)cc1`: the viability in test [1] was 92%; in test [3] it was 92% (inactive); in test [4], 111% (inactive); in test [5], 90.7% (inactive); in test [6] (setting [7]) it was 99.2%; in test [6] (setting [8]) it was 90.7%. In addition, the Her2 level in test [2] is 106% (inactive). For the same compound, in test [6] (H69AR cells + 2 uM doxorubicin), the differential viability (reversal) was -8.53% (inactive).

Regarding `Cc1nnc(NS(=O)(=O)c2ccc(N)cc2)s1`, the viability in test [1] was 93.5%; in test [3] it was 93.5% (inactive); in test [4] it was 105% (inactive); in test [5], 96.2% (inactive); in test [6] (setting [7]), 107%; in test [6] (setting [8]), 96.2%. Also, in test [2], the Her2 level was 126% (inactive). Also, the differential viability (reversal) in test [6] (H69AR cells + 2 uM doxorubicin) was -10.4% (inactive).

As for `CN(C)CCOc1ccccc1Cc1ccccc1`, the viability in test [1] was 88.5%; in test [3], 88.5% (inactive); in test [4], 107% (inactive); in test [5], 100% (inactive); in test [6] (setting [7]), 89.5%; in test [6] (setting [8]), 100%. Moreover, the Her2 level in test [2] is 95.5% (inactive). Besides, in test [6] (H69AR cells + 2 uM doxorubicin), the differential viability (reversal) is 11% (inactive).

In the case of `CN1CCN(CC(=O)N2c3ccccc3C(=O)Nc3cccnc32)CC1`, the viability in test [1] is 122%; in test [3] it was 122% (inactive); in test [4], 98.8% (inactive); in test [5] it was 96.1% (inactive); in test [6] (setting [7]), 90%; in test [6] (setting [8]), 96.1%. For the same compound, the Her2 level in test [2] was 98.5% (inactive). The differential viability (reversal) in test [6] (H69AR cells + 2 uM doxorubicin) is 6.04% (inactive).

In the case of `CN(C)[C@@H]1C(=O)C(C(N)=O)=C(O)[C@@]2(O)C(=O)C3=C(O)c4c(O)ccc(Cl)c4[C@@H](O)[C@H]3C[C@@H]12`, the viability in test [1] was 140%; in test [3] it was 140% (inactive); in test [4], 101% (inactive); in test [5] it was 84.2% (inactive); in test [6] (setting [7]), 83.6%; in test [6] (setting [8]), 84.2%. In addition, in test [2], the Her2 level is 108% (inactive). Moreover, the differential viability (reversal) in test [6] (H69AR cells + 2 uM doxorubicin) is 0.66% (inactive).

On to `CC(C)CCNC(=O)[C@H](CC(C)C)NC(=O)[C@H]1O[C@@H]1C(=O)O`, for which the viability in test [1] is 104%; in test [3], 104% (inactive); in test [4], 95.9% (inactive); in test [5] it was 100% (inactive); in test [6] (setting [7]), 94.5%; in test [6] (setting [8]), 100%. The Her2 level in test [2] is 112% (inactive). Also, in test [6] (H69AR cells + 2 uM doxorubicin), the differential viability (reversal) was 5.67% (inactive).

`Cc1ncc([N+](=O)[O-])n1CC(O)CCl` (centres undefined): the viability was 99.5% in test [1]; 99.5% (inactive) in test [3]; 108% (inactive) in test [4]; 104% (inactive) in test [5]; 104% in test [6] (setting [7]); 104% in test [6] (setting [8]). In addition, the Her2 level in test [2] was 106% (inactive). For the same compound, the differential viability (reversal) in test [6] (H69AR cells + 2 uM doxorubicin) is 0.25% (inactive).

As to `Cc1onc(-c2ccccc2)c1C(=O)N[C@@H]1C(=O)N2[C@@H]1SC(C)(C)[C@@H]2C(=O)O`, the viability was 108% in test [1]; 108% (inactive) in test [3]; 91.1% (inactive) in test [4]; 101% (inactive) in test [5]; 101% in test [6] (setting [7]); 101% in test [6] (setting [8]). Besides, the Her2 level in test [2] is 100% (inactive). For the same compound, in test [6] (H69AR cells + 2 uM doxorubicin), the differential viability (reversal) is 0% (inactive).

As to `CC[N+](C)(CC)CCOC(=O)C(O)(c1ccccc1)C1CCCCC1` (centres undefined), the viability is 91.5% in test [1]; 91.5% (inactive) in test [3]; 98.9% (inactive) in test [4]; 110% (inactive) in test [5]; 97% in test [6] (setting [7]); 110% in test [6] (setting [8]). In test [2], the Her2 level is 97.5% (inactive). The differential viability (reversal) in test [6] (H69AR cells + 2 uM doxorubicin) was 12.8% (inactive).

For the compound `CN(C(=O)C(Cl)Cl)c1ccc(OC(=O)c2ccco2)cc1`, the viability in test [1] is 130%; in test [3], 130% (inactive); in test [4], 86.3% (inactive); in test [5], 96.6% (inactive); in test [6] (setting [7]) it was 91.5%; in test [6] (setting [8]) it was 96.6%. Moreover, the Her2 level in test [2] was 88% (inactive). Further, the differential viability (reversal) in test [6] (H69AR cells + 2 uM doxorubicin) was 5.13% (inactive).

Take `CCCC(=O)Nc1ccc(OCC(O)CNC(C)C)c(C(C)=O)c1` (centres undefined): the viability was 100% in test [1]; 100% (inactive) in test [3]; 115% (inactive) in test [4]; 101% (inactive) in test [5]; 102% in test [6] (setting [7]); 101% in test [6] (setting [8]). Further, in test [2], the Her2 level was 121% (inactive). Further, in test [6] (H69AR cells + 2 uM doxorubicin), the differential viability (reversal) was -0.95% (inactive).

In the case of `Nc1ccc(S(=O)(=O)NC(=O)c2ccccc2)cc1`, the viability in test [1] was 104%; in test [3] it was 104% (inactive); in test [4], 90% (inactive); in test [5], 98.5% (inactive); in test [6] (setting [7]) it was 92.4%; in test [6] (setting [8]), 98.5%. In addition, the Her2 level in test [2] is 100% (inactive). The differential viability (reversal) in test [6] (H69AR cells + 2 uM doxorubicin) was 6.16% (inactive).

On to `CCn1cc(C(=O)O)c(=O)c2cnc(N3CCNCC3)nc21`, for which the viability in test [1] is 108%; in test [3], 108% (inactive); in test [4] it was 96.5% (inactive); in test [5], 107% (inactive); in test [6] (setting [7]) it was 90.9%; in test [6] (setting [8]), 107%. The Her2 level in test [2] is 102% (inactive). Also, in test [6] (H69AR cells + 2 uM doxorubicin), the differential viability (reversal) is 16.4% (inactive).

As to `CN(C)CCCN1c2ccccc2CCc2ccccc21`, the viability in test [1] is 105%; in test [3] it was 105% (inactive); in test [4] it was 81% (inactive); in test [5] it was 77.7% (inactive); in test [6] (setting [7]), 73.5%; in test [6] (setting [8]), 77.7%. Also, in test [2], the Her2 level was 104% (inactive). The differential viability (reversal) in test [6] (H69AR cells + 2 uM doxorubicin) is 4.16% (inactive).

Take `Cc1nnc(SCC2=C(C(=O)O)N3C(=O)[C@@H](NC(=O)Cn4cnnn4)[C@H]3SC2)s1`: the viability is 88.5% in test [1]; 88.5% (inactive) in test [3]; 105% (inactive) in test [4]; 101% (inactive) in test [5]; 98.7% in test [6] (setting [7]); 101% in test [6] (setting [8]). The Her2 level in test [2] was 99.5% (inactive). Moreover, in test [6] (H69AR cells + 2 uM doxorubicin), the differential viability (reversal) is 1.93% (inactive).

`CC1CCc2cc(F)cc3c(=O)c(C(=O)O)cn1c23` (centres undefined): the viability in test [1] was 104%; in test [3], 104% (inactive); in test [4] it was 98.5% (inactive); in test [5] it was 104% (inactive); in test [6] (setting [7]), 99.2%; in test [6] (setting [8]), 104%. The Her2 level in test [2] was 100% (inactive). In test [6] (H69AR cells + 2 uM doxorubicin), the differential viability (reversal) was 4.35% (inactive).

`CCS(=O)(=O)CCn1c([N+](=O)[O-])cnc1C`: the viability in test [1] was 89.5%; in test [3], 89.5% (inactive); in test [4] it was 105% (inactive); in test [5], 100% (inactive); in test [6] (setting [7]) it was 90.9%; in test [6] (setting [8]), 100%. In test [2], the Her2 level is 122% (inactive). Moreover, the differential viability (reversal) in test [6] (H69AR cells + 2 uM doxorubicin) was 9.26% (inactive).
